For 22 molecules, EC50, IC50 and MIC results are on record in ChEMBL document CHEMBL5131416, “Solid-phase synthesis and biological evaluation of piperazine-based novel bacterial topoisomerase inhibitors” (Bioorg Med Chem Lett, 2022).

Assay [1] has as its target Voltage-gated inwardly rectifying potassium channel KCNH2 (Homo sapiens, UniProt Q12809). The experiment in a line: Inhibition of hERG by fluorescence polarization assay. It counts as toxicity. The gist of the method:
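hERG inhibition was measured with a commercial Predictor hERG fluorescence-polarization kit.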
(Block of hERG is tested as a sign of cardiac risk.)

Assay [2] deals with DNA gyrase (Escherichia coli, UniProt P0AES4+P0AES6). The experiment in a line: Inhibition of Escherichia coli DNA gyrase by fluorescence based microtiter plate reader assay. The class given is protein-complex assay.
The subject of assay [3] is Staphylococcus aureus. The experiment in a line: Antibacterial activity against methicillin-susceptible Staphylococcus aureus NCTC 8325-4 assessed as inhibition of bacterial growth by broth microdilution method. The class given is functional.
Assay [4] deals with Staphylococcus aureus. The experiment in a line: Antibacterial activity against methicillin-resistant Staphylococcus aureus CC398 assessed as inhibition of bacterial growth by broth microdilution method. It counts as functional.
Assay [5] has as its target DNA gyrase (Staphylococcus aureus, UniProt P0A0K8+P20831). The experiment in a line: Inhibition of Staphylococcus aureus DNA gyrase supercoiling activity using pNO1 plasmid DNA as substrate incubated for 30 mins by fluorescence based microtiter plate reader assay. It counts as protein-complex assay.
Assay [6] has as its target Topoisomerase IV (Staphylococcus aureus, UniProt P0C1S7+P0C1U9). The experiment in a line: Inhibition of Staphylococcus aureus topoisomerase 4 using pNO1 plasmid DNA as substrate incubated for 30 mins by fluorescence based microtiter plate reader assay. It counts as protein-complex assay.
Where [7] appears, read: Staphylococcus aureus, NCTC 8325-4, read-out: MIC.
Setting [8] is: Staphylococcus aureus, CC398, read-out: MIC.

Values joined by “and” are separate entries in the source; they are usually repeats but may differ in a detail not shown here. Equal entries are not always repeated.

Chain of Topoisomerase IV (P0C1U9 whole entry): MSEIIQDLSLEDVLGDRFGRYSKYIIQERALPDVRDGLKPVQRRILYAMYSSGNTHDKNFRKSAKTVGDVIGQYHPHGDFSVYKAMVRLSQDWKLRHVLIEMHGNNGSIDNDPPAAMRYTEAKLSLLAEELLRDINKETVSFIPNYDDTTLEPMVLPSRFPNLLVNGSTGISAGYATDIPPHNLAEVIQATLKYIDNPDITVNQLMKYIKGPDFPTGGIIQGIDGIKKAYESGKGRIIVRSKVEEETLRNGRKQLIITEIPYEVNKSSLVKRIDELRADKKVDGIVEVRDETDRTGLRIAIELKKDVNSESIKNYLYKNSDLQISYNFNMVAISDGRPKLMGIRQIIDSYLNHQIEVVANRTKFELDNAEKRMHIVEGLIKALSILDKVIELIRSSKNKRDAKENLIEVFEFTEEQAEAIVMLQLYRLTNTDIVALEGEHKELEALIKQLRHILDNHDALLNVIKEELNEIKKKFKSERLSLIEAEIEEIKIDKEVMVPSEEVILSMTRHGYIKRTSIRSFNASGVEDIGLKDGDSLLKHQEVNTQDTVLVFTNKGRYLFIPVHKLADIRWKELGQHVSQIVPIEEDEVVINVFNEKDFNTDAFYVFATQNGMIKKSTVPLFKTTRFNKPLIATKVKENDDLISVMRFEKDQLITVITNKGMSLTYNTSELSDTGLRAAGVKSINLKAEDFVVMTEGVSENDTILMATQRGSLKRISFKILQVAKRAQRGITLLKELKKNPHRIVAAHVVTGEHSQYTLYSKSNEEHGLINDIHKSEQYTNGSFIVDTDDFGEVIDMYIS
Chain of Topoisomerase IV (P0C1S7 whole entry): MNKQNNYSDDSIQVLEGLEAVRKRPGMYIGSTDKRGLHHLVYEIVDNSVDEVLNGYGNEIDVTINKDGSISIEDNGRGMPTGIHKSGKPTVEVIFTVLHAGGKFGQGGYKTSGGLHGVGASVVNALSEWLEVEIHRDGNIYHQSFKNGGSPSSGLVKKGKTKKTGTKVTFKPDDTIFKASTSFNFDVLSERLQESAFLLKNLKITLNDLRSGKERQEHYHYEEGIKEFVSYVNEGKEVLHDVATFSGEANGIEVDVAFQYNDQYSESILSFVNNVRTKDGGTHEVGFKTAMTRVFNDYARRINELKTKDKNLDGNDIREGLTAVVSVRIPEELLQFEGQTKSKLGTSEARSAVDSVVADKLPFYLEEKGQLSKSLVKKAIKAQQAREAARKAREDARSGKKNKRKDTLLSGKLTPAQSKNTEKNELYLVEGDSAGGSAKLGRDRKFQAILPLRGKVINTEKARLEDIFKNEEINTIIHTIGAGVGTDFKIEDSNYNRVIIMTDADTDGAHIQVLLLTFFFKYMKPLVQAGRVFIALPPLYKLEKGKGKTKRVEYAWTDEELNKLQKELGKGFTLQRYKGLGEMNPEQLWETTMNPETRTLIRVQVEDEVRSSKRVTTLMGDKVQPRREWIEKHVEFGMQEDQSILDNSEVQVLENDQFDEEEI
Chain of DNA gyrase (Staphylococcus aureus, UniProt P0A0K8+P20831) (P0A0K8 whole entry): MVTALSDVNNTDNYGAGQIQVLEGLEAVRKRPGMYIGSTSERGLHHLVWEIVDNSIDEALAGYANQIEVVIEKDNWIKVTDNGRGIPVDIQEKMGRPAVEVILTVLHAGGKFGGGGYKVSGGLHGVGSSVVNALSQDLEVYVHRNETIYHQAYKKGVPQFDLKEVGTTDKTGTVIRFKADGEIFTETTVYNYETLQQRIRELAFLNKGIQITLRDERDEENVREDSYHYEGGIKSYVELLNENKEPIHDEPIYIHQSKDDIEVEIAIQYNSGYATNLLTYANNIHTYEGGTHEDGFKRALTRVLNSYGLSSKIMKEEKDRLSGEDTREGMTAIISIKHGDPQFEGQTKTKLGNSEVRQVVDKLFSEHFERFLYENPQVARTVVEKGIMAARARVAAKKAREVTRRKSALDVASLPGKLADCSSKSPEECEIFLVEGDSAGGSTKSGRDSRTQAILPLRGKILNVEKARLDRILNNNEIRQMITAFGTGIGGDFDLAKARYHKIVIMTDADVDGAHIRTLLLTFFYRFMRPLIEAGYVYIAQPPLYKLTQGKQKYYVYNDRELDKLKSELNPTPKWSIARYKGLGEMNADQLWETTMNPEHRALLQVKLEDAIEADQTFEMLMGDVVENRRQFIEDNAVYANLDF
Chain of DNA gyrase (Staphylococcus aureus, UniProt P0A0K8+P20831) (P20831 whole entry): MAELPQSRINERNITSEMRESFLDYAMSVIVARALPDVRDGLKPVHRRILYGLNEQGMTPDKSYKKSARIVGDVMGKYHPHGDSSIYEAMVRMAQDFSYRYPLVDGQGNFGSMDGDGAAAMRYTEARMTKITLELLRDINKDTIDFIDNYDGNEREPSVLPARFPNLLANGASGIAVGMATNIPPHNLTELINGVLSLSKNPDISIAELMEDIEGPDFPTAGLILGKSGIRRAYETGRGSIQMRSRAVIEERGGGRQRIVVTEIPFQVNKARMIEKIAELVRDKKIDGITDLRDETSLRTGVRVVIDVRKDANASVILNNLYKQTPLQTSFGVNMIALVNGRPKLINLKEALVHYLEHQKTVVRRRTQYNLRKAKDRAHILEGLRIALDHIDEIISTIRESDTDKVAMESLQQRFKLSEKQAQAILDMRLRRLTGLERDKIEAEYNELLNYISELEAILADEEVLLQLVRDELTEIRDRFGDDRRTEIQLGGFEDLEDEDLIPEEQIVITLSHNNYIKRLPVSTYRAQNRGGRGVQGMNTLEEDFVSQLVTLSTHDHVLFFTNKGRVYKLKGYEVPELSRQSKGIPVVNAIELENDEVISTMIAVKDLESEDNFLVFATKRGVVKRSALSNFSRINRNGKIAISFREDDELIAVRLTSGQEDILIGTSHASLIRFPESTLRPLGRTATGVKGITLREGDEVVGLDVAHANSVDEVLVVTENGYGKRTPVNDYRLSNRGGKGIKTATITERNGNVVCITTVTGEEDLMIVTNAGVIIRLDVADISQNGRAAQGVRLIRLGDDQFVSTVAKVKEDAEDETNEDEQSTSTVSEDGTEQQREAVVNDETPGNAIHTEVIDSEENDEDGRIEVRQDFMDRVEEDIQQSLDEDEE
Chain of Voltage-gated inwardly rectifying potassium channel KCNH2 (Q12809 whole entry): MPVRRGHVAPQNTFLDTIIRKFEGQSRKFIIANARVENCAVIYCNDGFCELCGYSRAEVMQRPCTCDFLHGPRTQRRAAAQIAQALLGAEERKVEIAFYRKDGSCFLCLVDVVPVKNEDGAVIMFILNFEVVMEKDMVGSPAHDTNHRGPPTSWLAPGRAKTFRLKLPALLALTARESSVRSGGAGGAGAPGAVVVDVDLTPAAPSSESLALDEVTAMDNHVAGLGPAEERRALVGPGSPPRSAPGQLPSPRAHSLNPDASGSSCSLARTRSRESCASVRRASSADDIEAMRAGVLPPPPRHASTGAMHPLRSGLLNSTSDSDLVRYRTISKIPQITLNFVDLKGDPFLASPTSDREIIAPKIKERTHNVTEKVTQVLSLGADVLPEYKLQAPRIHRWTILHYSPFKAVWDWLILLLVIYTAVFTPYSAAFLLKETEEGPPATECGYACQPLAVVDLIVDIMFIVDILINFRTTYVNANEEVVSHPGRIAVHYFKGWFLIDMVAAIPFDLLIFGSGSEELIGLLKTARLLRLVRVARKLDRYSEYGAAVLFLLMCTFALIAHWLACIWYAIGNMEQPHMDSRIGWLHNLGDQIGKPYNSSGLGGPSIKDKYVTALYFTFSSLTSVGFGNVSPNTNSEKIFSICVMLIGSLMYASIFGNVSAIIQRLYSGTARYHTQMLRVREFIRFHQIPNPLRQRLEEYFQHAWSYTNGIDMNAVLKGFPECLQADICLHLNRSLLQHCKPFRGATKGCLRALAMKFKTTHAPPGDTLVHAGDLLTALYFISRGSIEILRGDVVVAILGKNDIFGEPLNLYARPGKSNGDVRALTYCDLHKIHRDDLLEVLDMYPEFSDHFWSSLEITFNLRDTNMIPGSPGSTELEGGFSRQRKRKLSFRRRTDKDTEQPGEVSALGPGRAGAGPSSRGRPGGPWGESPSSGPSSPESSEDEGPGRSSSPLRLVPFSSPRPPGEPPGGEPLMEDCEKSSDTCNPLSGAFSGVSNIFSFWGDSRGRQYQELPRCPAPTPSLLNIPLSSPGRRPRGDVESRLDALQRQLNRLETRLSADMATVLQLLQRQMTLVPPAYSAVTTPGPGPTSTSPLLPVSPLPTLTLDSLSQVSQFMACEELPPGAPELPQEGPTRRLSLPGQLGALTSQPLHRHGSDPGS

As usually defined, the EC50 is the concentration giving half of the maximal effect. Higher therefore signals weaker potency. As usually defined, the IC50 is the concentration needed to halve the response being measured. Read a high IC50 as a need for much substance. Broadly, the MIC is the lowest concentration found to suppress growth. Molecule `COc1ccc2ncc(F)c([C@@H](O)CC[C@@H]3CCN(CCSc4cccs4)C[C@@H]3C(=O)O)c2c1` displayed an EC50 in assay [1] of 24 µM. Further, the IC50 turned out to be 3.9 µM in assay [2], 0.34 µM in assay [5] and 8.8 µM in assay [6]. The MIC in assay [3] (setting [7]) is 0.8 µM and 0.4 µg/mL; in assay [4] (setting [8]) it was 0.2 µg/mL and 0.4 µM.

In turn, `COc1ccc2ncc(F)c(CCCN3CCN(CCSc4cccs4)C[C@@H]3C(N)=O)c2c1` displayed an EC50 in assay [1] of 2 µM. In addition, the MIC in assay [3] (setting [7]) was 1.6 µM and 0.8 µg/mL.

`COc1ccc2ncc(F)c(CCCN3CCN(CCCc4ccccc4)C[C@@H]3C(=O)O)c2c1` gave an EC50 in assay [1] of 17 µM. Besides, the minimal inhibitory concentration (MIC) is 1.7 µM and 0.8 µg/mL in assay [3] (setting [7]); 0.4 µg/mL and 0.9 µM in assay [4] (setting [8]). For the same molecule, the IC50 in assay [5] stood at 0.46 µM; in assay [6], 10.2 µM.

On to `COc1ccc2ncc(F)c(CCCN3CCN(CCSc4cccs4)C[C@@H]3C(=O)O)c2c1`, for which a half-maximal effect in assay [1] (EC50) was put at 17 µM. The IC50 in assay [2] is 5.4 µM; in assay [5], 0.37 µM; in assay [6], 7.64 µM. Besides, the MIC in assay [3] (setting [7]) is 0.8 µM and 0.4 µg/mL; in assay [4] (setting [8]), 0.2 µg/mL and 0.4 µM.

Regarding `COc1ccc2ncc(F)c(/C=C/CN3CCN(CCSc4cccs4)C[C@@H]3C(=O)O)c2c1`, in assay [1], the EC50 was under 30 µM. Besides, the minimum inhibitory concentration (MIC) in assay [3] (setting [7]) is 3.1 µM and 1.5 µg/mL; in assay [4] (setting [8]) it was 0.8 µg/mL and 1.6 µM. Besides, the IC50 is 0.68 µM in assay [5] and 1.81 µM in assay [6].

For `COc1ccc2ncc(F)c(CCCN3CCN(CCCCc4ccccc4)C[C@@H]3C(=O)O)c2c1`, in assay [1], the concentration giving a half-maximal response (EC50) is 21 µM. The MIC is 12.9 µM and 6.2 µg/mL in assay [3] (setting [7]); 3.1 µg/mL and 6.5 µM in assay [4] (setting [8]). In addition, the IC50 in assay [5] was found to be 0.37 µM; in assay [6], 3.82 µM.

In assay [1], `COc1ccc2ncc(F)c(CCCN3CCN(C/C=C/c4cc(F)ccc4F)C[C@@H]3C(=O)O)c2c1` returned an EC50 of 25 µM. Moreover, the IC50 in assay [2] was found to be 6.46 µM; in assay [5], 0.28 µM; in assay [6] it was 2.41 µM. The MIC in assay [3] (setting [7]) was 0.4 µM and 0.2 µg/mL; in assay [4] (setting [8]), 0.1 µg/mL and 0.2 µM.

The molecule `COc1ccc2ncc(F)c(CCCN3CCN(CCSc4cccs4)C[C@H]3C(=O)O)c2c1` registered a half-maximal effective concentration (EC50) in assay [1] of 26 µM. The MIC in assay [3] (setting [7]) was 6.3 µM and 3.1 µg/mL; in assay [4] (setting [8]) it was 1.6 µg/mL and 3.3 µM.

`COC(=O)[C@H]1CN(CCSc2cccs2)CCN1CCCc1c(F)cnc2ccc(OC)cc12`: the EC50 in assay [1] was found to be 2 µM. Besides, the IC50 in assay [2] turned out to be 18.4 µM; in assay [5] it was 300 µM. Besides, the MIC in assay [3] (setting [7]) was > 99.3 µM and > 50 µg/mL; in assay [4] (setting [8]), > 50 µg/mL and > 99.3 µM.

As to `COc1ccc2ncc(F)c(CCCN3CCN(Cc4ccccc4)C[C@@H]3C(=O)O)c2c1`, the midpoint of the response in assay [1], the EC50, lay at 25 µM. The MIC in assay [3] (setting [7]) was > 114 µM and > 50 µg/mL.

The molecule `COC(=O)[C@@H]1CN(CCSc2cccs2)CCN1CCCc1c(F)cnc2ccc(OC)cc12` showed an EC50 in assay [1] of 4 µM. Also, the MIC in assay [3] (setting [7]) is > 99.3 µM and > 50 µg/mL; in assay [4] (setting [8]), > 50 µg/mL and > 99.3 µM.

In the case of `COc1ccc2ncc(F)c(CCCN3CCN(C(=O)CCc4ccccc4)C[C@@H]3C(=O)O)c2c1`, the MIC in assay [3] (setting [7]) was > 104 µM and > 50 µg/mL; in assay [4] (setting [8]), > 50 µg/mL and > 104 µM.

`COc1ccc2ncc(F)c(CCCN3CCN(C(=O)CSc4ccccc4)C[C@@H]3C(=O)O)c2c1`: the EC50 in assay [1] is under 30 µM. The MIC in assay [3] (setting [7]) was > 100 µM and > 50 µg/mL.

Regarding `COc1ccc2ncc(F)c(CCCN3CCN(C/C=C/c4ccccc4)C[C@@H]3C(=O)O)c2c1`, in assay [1], the EC50 turned out to be 38 µM. For the same molecule, the MIC in assay [3] (setting [7]) was 1.7 µM and 0.8 µg/mL; in assay [4] (setting [8]) it was 0.2 µg/mL and 0.4 µM. Besides, the IC50 in assay [5] stood at 0.19 µM; in assay [6], 3.36 µM.

In assay [1], `COc1ccc2ncc(F)c(CCCN3CCN(CCSc4cccs4)C[C@@H]3C(=O)NC(=O)CC(=O)O)c2c1` had an EC50 of 0.5 µM. Further, the MIC in assay [3] (setting [7]) was 21.8 µM and 12.5 µg/mL; in assay [4] (setting [8]), 12.5 µg/mL and 21.8 µM.

With `COc1ccc2ncc(F)c(CCCN3CCN(CCc4ccccc4)C[C@@H]3C(=O)O)c2c1`, the midpoint of the response in assay [1], the EC50, lay at 87 µM. Also, the MIC in assay [3] (setting [7]) is 14 µM and 6.3 µg/mL; in assay [4] (setting [8]), 3.1 µg/mL and 6.9 µM. The IC50 amounted to 0.54 µM in assay [5] and 12.6 µM in assay [6].

Consider `COc1ccc2ncc(F)c(CCCN3CCN(CCSc4cccs4)[C@@H](C(=O)O)C3)c2c1`, for which the EC50 in assay [1] was under 30 µM. The MIC is 6.3 µM and 3.1 µg/mL in assay [3] (setting [7]); 1.6 µg/mL and 3.3 µM in assay [4] (setting [8]).

Consider `COc1ccc2ncc(F)c(C#CCN3CCN(CCSc4cccs4)C[C@@H]3C(=O)O)c2c1`, for which the EC50 in assay [1] is under 30 µM. The MIC in assay [3] (setting [7]) was 51.5 µM and 25 µg/mL; in assay [4] (setting [8]), 12.5 µg/mL and 25.7 µM. In addition, the results for the 50% inhibitory concentration (IC50) in assay [5] and in assay [6] were 0.48 µM and 2.47 µM, respectively.

In turn, `COc1ccc2ncc(F)c(CCCN3CCN(C(=O)CSc4cccs4)C[C@@H]3C(=O)O)c2c1` yielded an EC50 in assay [1] of 7 µM. Moreover, the MIC was > 99.3 µM and > 50 µg/mL in assay [3] (setting [7]); > 50 µg/mL and > 99.3 µM in assay [4] (setting [8]).

On to `COc1ccc2ncc(F)c(/C=C\CN3CCN(CCSc4cccs4)C[C@@H]3C(=O)O)c2c1`, for which the EC50 in assay [1] was under 30 µM. The MIC in assay [3] (setting [7]) is 25.6 µM and 12.5 µg/mL; in assay [4] (setting [8]), 3.1 µg/mL and 6.4 µM. The IC50 turned out to be 0.28 µM in assay [5] and 9.92 µM in assay [6].

In assay [1], `COc1ccc2ncc(F)c(C(O)CCN3CCN(CCSc4cccs4)C[C@@H]3C(=O)O)c2c1` (mixture of isomers; 19) returned an EC50 of under 30 µM. Besides, the MIC was 24.7 µM and 12.5 µg/mL in assay [3] (setting [7]); 0.8 ug ml-1 and 1.6 uM in assay [4].

For `COc1ccc2ncc(F)c(C(O)CCN3CCN(CCSc4cccs4)C[C@@H]3C(=O)O)c2c1` (mixture of isomers; 20), the MIC was 12.5 µg/mL in assay [3]; 6.2 ug ml-1 and 12.3 uM in assay [4].
